DAT uptake mod: human DAT dopamine uptake with cocaine, either direction; LLC-PK1 hDAT cells, [14C]-dopamine uptake with cocaine IC80; actives deviate in either direction; Q01959; hit rate 1.3% among 110,000; B-score at 10 µM;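 active = Z score or B-score, a plate-position-corrected score, falls beyond the plate's 99.7% confidence bounds, in either direction; inactive = both scores lie inside the 99.7% bounds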
BAP1 block: inhibitors of human BAP1 deubiquitinase | hit rate 0.48% among 72,000 | recombinant BAP1, Ub-AMC hydrolysis fluorescence kinetic; stronger effect = lower value | calls only at 20 µM | Q92560;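 active = activity remaining at or below 50% of control, provided the compound also passes the data quality filters; inactive = the rest, including low values that fail the filters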
M1 agonist: agonists of M1 muscarinic receptor; CHO-M1 cells, Fluo-4 calcium fluorescence, agonist mode; stronger effect = higher value; B-score at 10 µM; hit rate 3% among 64,000; AID 626;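 active = fluorescence rise, raw or as B-score row- and column-corrected plate score, outside the 99.7% band of its plate's samples, either direction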
D1 mod: allosterically modulates the human D1 dopamine receptor; HEK293 D1, CRE-luciferase, dopamine EC30 potentiation; actives deviate in either direction; B-score at 10 µM; hit rate 5.9% among 58,000; P21728; AID 641;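 active = luminescence count or its row- and column-corrected plate score outside the 99.7% band of the plate's sample wells, on either side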
HEK293 NFkB inh: lowers PMA/ionomycin-induced NF-kB signal in HEK293 cells | HEK-293 NF-kB luciferase reporter, luminescence | inhibition, % at 3 µM | hit rate 0.21% among 62,000 | AID 465;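 active = inhibition above the mean of all tested compounds plus 3 SD, cut at about 40% in these data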
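System – HEK-293 cells with stable firefly luciferase reporter driven by four HIV NF-kB elements · Doses – one dose, 3 µM · Schedule – 1 h compound pre-incubation, 16 h PMA/ionomycin at 37 °C · Technique – luminescence from luciferase substrate reagent · Measure – percent inhibition normalized per plate to DMSO and reference-inhibitor controls · Replicates – tested once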
M1 antagonist: M1 muscarinic receptor (rat) antagonism. P08482. CHO-M1 cells, Fluo-4 calcium, ACh EC80 antagonist mode; stronger effect = lower value. B-score at 10 µM. hit rate 3.4% among 64,000. AID 628;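 active = calcium fluorescence response, raw or row-and-column corrected B-score, differing from the plate sample mean either way at a set confidence level, mostly lower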
BAP1 inh confirm: confirmation of human BAP1 enzyme inhibitors | shares compounds with BAP1 block | hit rate 8% among 310 | AID 753 | purified BAP1, Ub-ethyl ester hydrolysis, HPLC; stronger effect = lower value | % of control activity, % at 20 µM;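 active = percent of control activity at or below 60%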
Large screens that a line does not name were inactive (follow-up assays come after a bar, where shown). The list is not random: actives were taken first. Their share in the collection is about 7.2%.

COCCn1nnnc1C(c1cc2ccc(C)cc2[nH]c1=O)N(Cc1ccco1)Cc1cccs1 (stereo not given)	BAP1 block active | BAP1 inh confirm inactive
CSc1nncn1/N=C/c1ccccc1F	none (no result: BAP1 block, M1 agonist, D1 mod, HEK293 NFkB inh, M1 antagonist)
Oc1ccc(Br)cc1/C=N/n1cnc2ccccc21	BAP1 block active | BAP1 inh confirm inactive
COCC(=O)N(C)C1(c2nnnn2CCOC(=O)Nc2cccc3ccccc23)CCCC1	BAP1 block active | BAP1 inh confirm inactive
Cc1ccc2[nH]c(=O)c(CN(Cc3ccc4c(c3)OCO4)Cc3nnnn3Cc3ccco3)cc2c1	BAP1 block active | BAP1 inh confirm inactive
Cc1ccc(C)c(N2CCN(C(=O)CCCn3c(=S)[nH]c4cc5c(cc4c3=O)OCO5)CC2)c1	BAP1 block active | BAP1 inh confirm inactive
COCCNC(=O)c1sc2cc(Cl)ccc2c1Cl	none (no result: DAT uptake mod, M1 agonist, D1 mod, HEK293 NFkB inh, M1 antagonist)
CC1=C(C(=O)OCCOC(C)C)C(c2ccc([N+](=O)[O-])cc2)C2=C(CC(C)(C)CC2=O)N1 (stereo not given)	none (no result: DAT uptake mod, M1 agonist, D1 mod, HEK293 NFkB inh, M1 antagonist)
CCC1(C)Cc2c(C#N)c(N)n(N)c(=S)c2CO1 (stereo not given)	none
Cn1c(-c2c(N)n(C3CCCC3)c3nc4ccccc4nc23)nc2ccccc21	BAP1 block active | BAP1 inh confirm inactive
c1ccc2c(-c3nc(C4CCCCC4)no3)cc(-c3ccncc3)nc2c1	BAP1 block active | BAP1 inh confirm inactive
O=C(CSc1nnc(-c2ccc(F)cc2)o1)Nc1ccc(S(=O)(=O)N2CCCCCC2)cc1	BAP1 block active | BAP1 inh confirm inactive
CCOC(=O)C1=C(C)N(CC)C(=O)NC1c1ccccc1[N+](=O)[O-] (stereo not given)	none (no result: DAT uptake mod, M1 agonist, D1 mod, HEK293 NFkB inh, M1 antagonist)
C=CCSc1nnc(-c2cc3c(-c4ccccc4)nn(C)c3s2)n1C	none (no result: BAP1 block, M1 agonist, D1 mod, HEK293 NFkB inh, M1 antagonist)
COc1ccccc1-c1nnc(SCC(=O)O)n1C	none
CCCCc1ccc(Nc2nc(CCC)cc(=O)[nH]2)cc1	BAP1 block active | BAP1 inh confirm inactive
CCOC(=O)CSc1nc2cc(OC)ccc2cc1C#N	DAT uptake mod -9.81, BAP1 block active | BAP1 inh confirm inactive
CCc1ccc2[nH]c(=O)c(CN(Cc3ccccc3)Cc3nnnn3Cc3ccco3)cc2c1	BAP1 block active (no result: M1 agonist, D1 mod, M1 antagonist) | BAP1 inh confirm inactive
O=S(=O)(c1ccc(-c2nnc(SCc3nnc(-c4ccccc4)o3)o2)cc1)N1CCCC1	BAP1 block active | BAP1 inh confirm inactive
CCC(=O)c1ccc(OCC(O)CN2CCN(S(=O)(=O)N3CCCCC3)CC2)cc1 (stereo not given)	BAP1 block active | BAP1 inh confirm inactive
COc1ccc(C2C(C(C)=O)=C(C)N=c3s/c(=C\c4ccco4)c(=O)n32)c(OC)c1 (stereo not given)	BAP1 block active | BAP1 inh confirm inactive
C=CCn1c(SCC(N)=O)nnc1-c1cccc(Br)c1	none
CCOC(=O)c1ccc(OCC(=O)c2ccc(O)cc2O)cc1	BAP1 block active | BAP1 inh confirm inactive
CCn1c(=O)c(C(=O)NCCc2ccccc2)c(O)c2ccccc21	BAP1 block active | BAP1 inh confirm inactive
Cc1c(N2C(=O)c3ccc4c5c(ccc(c35)C2=O)CC4)c(=O)n(-c2ccccc2)n1C	BAP1 block active | BAP1 inh confirm inactive
O=C(Nc1ccc([N+](=O)[O-])cc1Cl)c1cccc(C(=O)Nc2ccc([N+](=O)[O-])cc2Cl)n1	none (no result: DAT uptake mod, M1 agonist, D1 mod, HEK293 NFkB inh, M1 antagonist)
CCc1cccc(C)c1-n1nnnc1C(C)(C)N(C)C	none (no result: DAT uptake mod, M1 agonist, D1 mod, HEK293 NFkB inh, M1 antagonist)
Cc1cccc2cc(CN(Cc3cccs3)Cc3nnnn3Cc3ccccc3)c(=O)[nH]c12	BAP1 block active | BAP1 inh confirm inactive
CCCn1c2ccccc2c2nnc(SC(CC)C(=O)Nc3cc(C)on3)nc21 (stereo not given)	none (no result: BAP1 block, M1 agonist, D1 mod, HEK293 NFkB inh, M1 antagonist)
COc1ccc(-c2noc(CCC(=O)NC3CCN(Cc4ccccc4)CC3)n2)cc1	none (no result: BAP1 block, M1 agonist, D1 mod, HEK293 NFkB inh, M1 antagonist)
COc1ccccc1OCC(=O)NCC1CCCCC1	none
O=c1[nH]c2ccc(Cl)cc2c(-c2ccccc2)c1N1CCN(c2ccccn2)CC1	BAP1 block active | BAP1 inh confirm inactive
